Format in all cases: functional, organism-based
For assay [1], the species on record is Cavia porcellus. The assay is described as follows: Tested for agonist potency by conducting tests on electrically stimulated guinea pig ileal longitudinal muscle preparation. As to conditions: Muscle tissue. The method, boiled down: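 Electrically stimulated guinea pig ileal longitudinal muscle preparation. Values are arithmetic means of at least three experiments.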

The species entered for assay [2] is Cavia porcellus. In words: Tested for wash-resistant activity in guinea pig ileal longitudinal muscle preparation, after forty washes with Kreb's buffer pre-incubated with compound. As to conditions: Muscle tissue. The method, boiled down: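 Electrically stimulated guinea pig ileal longitudinal muscle was incubated with agonist, then given forty washes with Krebs' buffer. Read-out was percent recovery of twitch height.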

The species entered for assay [3] is Cavia porcellus. In words: Tested for wash-resistant activity after forty post-washes (for removal of naltrexone) with Kreb's buffer pre-incubated with compound. The essentials:
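Agonist-treated guinea pig ileal longitudinal muscle was washed, then incubated with naltrexone (500 nM) for 15 min. A further forty washes with Krebs' buffer followed. Read-out was percent recovery of twitch height.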

Assay [4] is filed under the species Cavia porcellus. The assay is described as follows: Tested for wash-resistant activity by incubating guinea pig ileal longitudinal muscle (pre-treated with the compound) with naltrexone (500 nM).Number of determinations, n=3. The settings on record: Muscle tissue. The essentials: (§1)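 Agonist-treated guinea pig ileal longitudinal muscle was first washed forty times with Krebs' buffer. It was then incubated with naltrexone (500 nM) for 15 min. Read-out was percent recovery of twitch height.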

The species named for assay [5] is Cavia porcellus. In words: Tested for wash-resistant activity by incubating guinea pig ileal longitudinal muscle (pre-treated with the compound) with naltrexone (500 nM). Number of determinations, n=3. As to conditions: Muscle tissue. The method, boiled down: as §1

For orientation: IC50 means the concentration needed to halve the response being measured. Read a high IC50 as lower potency. In turn, `COC(=O)/C=C/C(=O)Nc1ccc([C@@H](CN2CCCC2)N(C)C(=O)Cc2ccc(Cl)c(Cl)c2)cc1` came in with an IC50 in the assay filed under Cavia porcellus [1] of 11.2 nM.

`CN(C(=O)Cc1ccc(Cl)c(Cl)c1)[C@H](CN1CCCC1)c1cccc(N)c1`: the IC50 in the assay filed under Cavia porcellus [1] came to 0.17 nM.

`CN(C(=O)Cc1ccc(Cl)c(Cl)c1)[C@@H](CN1CCCC1)c1ccccc1` gave a half-inhibitory concentration (IC50) in the assay listed under Cavia porcellus [1] of 198 nM. On the same count and under the same terms, next, `COC(=O)/C=C/C(=O)Nc1cccc([C@@H](CN2CCCC2)N(C)C(=O)Cc2ccc(Cl)c(Cl)c2)c1`: 29 nM. On to `CN(C(=O)Cc1ccc(Cl)c(Cl)c1)[C@H](CN1CCCC1)c1cccc(N=C=S)c1`, for which the Recovery in the assay listed under Cavia porcellus [2] is 0%; in the assay listed under Cavia porcellus [3] it was 0%; in the assay filed under Cavia porcellus [4], 41%. Moreover, the IC50 in the assay listed under Cavia porcellus [1] is 23.8 nM. `CN(C(=O)Cc1ccc(Cl)c(Cl)c1)C(CN1CCCC1)c1ccc(N)cc1` (stereo not drawn) gave an IC50 in the assay listed under Cavia porcellus [1] of 0.65 nM.

Consider `CN(C(=O)Cc1ccc(Cl)c(Cl)c1)[C@H](CN1CCCC1)c1ccccc1` [ICI-199,441], for which the Recovery is 59% in the assay filed under Cavia porcellus [5] and 20% in the assay filed under Cavia porcellus [2]. Besides, in the assay filed under Cavia porcellus [1], the IC50 came out at 0.27 nM. In the case of `CN(C(=O)Cc1ccc(Cl)c(Cl)c1)[C@H](CN1CCCC1)c1ccc(N=C=S)cc1`, the 50% inhibitory concentration (IC50) in the assay filed under Cavia porcellus [1] was determined as 38.6 nM.

The values are drawn from ChEMBL document CHEMBL1127305, “kappa Opioid receptor selective affinity labels: electrophilic benzeneacetamides as kappa-selective opioid antagonists” (J Med Chem, 1994).
